Experimental findings from ChEMBL document CHEMBL1150411, “4-(Phenylaminomethylene)isoquinoline-1,3(2H,4H)-diones as potent and selective inhibitors of the cyclin-dependent kinase 4 (CDK4)” (J Med Chem, 2008) are described below.

The source made the active and inactive calls. No cut-off for these calls is given here.

For experiment [1], the system named is MCF7. The experiment can be described thus: Cell cycle arrest in human MCF7 cells assessed as accumulation at S phase at 0.1 uM after 24 hrs by flow cytometry. The format is functional. The gist of the method:
(§1)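 MCF-7 cells in 6-well plates, exposed to compound for 24 h at 37 °C, then pulse-labelled with 10 µM bromodeoxyuridine for 30 min. Cells trypsinized, fixed in 80% methanol at -20 °C, acid-denatured and permeabilized, stained with anti-BrdU-FITC, counterstained with propidium iodide and run on flow cytometry. S-phase percentage taken from the propidium iodide histogram.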
On the technique in general: Flow cytometry measures light scatter and fluorescence of single cells or particles in a stream.

Experiment [2] has as its system MCF7. The experiment can be described thus: Cell cycle arrest in human MCF7 cells assessed as accumulation at S phase at 1 uM after 24 hrs by flow cytometry. In kind it is functional. The method, boiled down: as §1
Experiment [3] concerns MCF7. Description: Antiproliferative activity against human MCF7 cells by SRB method. The format is functional, cell-based.
Experiment [4] deals with HCT-116. The experiment can be described thus: Antiproliferative activity against human HCT116 cells by SRB method. In kind it is functional, cell-based. (Sulforhodamine B stains cellular protein and so reports cell mass.)
For experiment [5], the target named is T1, Retinoblastoma-associated protein (Homo sapiens) (UniProt P06400).
T1 sequence (whole entry): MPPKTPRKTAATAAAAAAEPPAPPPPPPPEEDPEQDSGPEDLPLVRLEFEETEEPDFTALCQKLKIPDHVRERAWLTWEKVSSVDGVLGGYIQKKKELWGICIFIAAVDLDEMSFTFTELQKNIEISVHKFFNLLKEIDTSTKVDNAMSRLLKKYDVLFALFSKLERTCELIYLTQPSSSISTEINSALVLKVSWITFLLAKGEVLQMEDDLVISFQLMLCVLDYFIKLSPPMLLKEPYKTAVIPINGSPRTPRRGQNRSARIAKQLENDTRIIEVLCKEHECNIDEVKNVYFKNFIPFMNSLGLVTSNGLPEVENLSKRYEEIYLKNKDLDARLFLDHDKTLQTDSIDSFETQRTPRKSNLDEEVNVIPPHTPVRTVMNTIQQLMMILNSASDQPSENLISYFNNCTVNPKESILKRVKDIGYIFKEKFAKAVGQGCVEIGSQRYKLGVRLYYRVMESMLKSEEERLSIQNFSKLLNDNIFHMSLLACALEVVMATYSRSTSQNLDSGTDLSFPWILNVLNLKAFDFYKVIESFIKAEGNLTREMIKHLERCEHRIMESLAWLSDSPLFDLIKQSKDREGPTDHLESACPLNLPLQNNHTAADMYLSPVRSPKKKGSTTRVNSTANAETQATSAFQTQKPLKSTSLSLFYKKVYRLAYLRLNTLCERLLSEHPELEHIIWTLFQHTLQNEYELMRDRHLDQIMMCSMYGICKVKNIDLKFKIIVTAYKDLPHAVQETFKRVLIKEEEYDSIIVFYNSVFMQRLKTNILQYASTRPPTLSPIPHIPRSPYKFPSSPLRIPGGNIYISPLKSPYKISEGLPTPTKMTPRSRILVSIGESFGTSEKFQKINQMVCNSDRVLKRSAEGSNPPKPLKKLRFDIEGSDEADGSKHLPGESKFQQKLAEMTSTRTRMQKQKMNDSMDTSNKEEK
The experiment can be described thus: Inhibition of retinoblastoma susceptibility gene product phosphorylation in human MCF7 cells after 24 hrs. In kind it is cell-based. The gist of the method:
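MCF-7 cells exposed to compound for 24 h at 37 °C. Extracts separated by SDS-PAGE and immunoblotted with Rb antibody, with the phosphorylated pRB band followed. Also checked with an antibody specific for phospho-Ser807/811 pRB.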

The target in experiment [6] is Cyclin-dependent kinase 1/cyclin B1 (Homo sapiens, UniProt P06493). The experiment can be described thus: Inhibition of CDK1/Cyclin B1 expressed in Sf9 cells-baculovirus system assessed as retinoblastoma susceptibility gene product phosphorylation.
In experiment [7] the test system is MCF7. Description: Cell cycle arrest in human MCF7 cells assessed as accumulation at G1 phase after 24 hrs by flow cytometry. In kind it is functional, cell-based. The method, boiled down:
as §1

The subject of experiment [8] is MCF7. The experiment can be described thus: Cell cycle arrest in human MCF7 cells assessed as accumulation at S phase at 0.3 uM after 24 hrs by flow cytometry. The format is functional. The method, boiled down:
as §1

Experiment [9] has as its system MCF7. Description: Cell cycle arrest in human MCF7 cells assessed as accumulation at S phase at 3 uM after 24 hrs by flow cytometry. The format is functional. The gist of the method:
as §1

Experiment [10] deals with MCF7. Description: Decrease in CDK4 level in human MCF7 cells at 7.5 to 10 uM after 24 hrs by immunoblot analysis. The format is functional. The arrangement: scale not given: the % may be the effect or the level left. The gist of the method:
(§2)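 MCF-7 cells incubated with or without compound for 24 h at 37 °C. Lysates made in Tris/NaCl/EDTA/NP-40/deoxycholate buffer containing PMSF, DTT, NaF and vanadate. 10-20 µg protein run on 8 or 10% SDS-PAGE and blotted to nitrocellulose. Probed with antibodies to each regulatory protein; actin antibody served as loading control.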

Experiment [11] concerns MCF7. Description: Decrease in p27 level in human MCF7 cells at 7.5 uM after 24 hrs by immunoblot analysis. In kind it is functional. On the set-up: scale not given: the % may be the effect or the level left. The gist of the method: as §2
Experiment [12] addresses Cyclin-dependent kinase 4/cyclin D1 (Homo sapiens, UniProt P11802). The experiment can be described thus: Inhibition of CDK4/cyclin D1 expressed in Sf9 cells-baculovirus system assessed as retinoblastoma susceptibility gene product phosphorylation.
Experiment [13] concerns MCF7. The experiment can be described thus: Decrease in cyclin D1 level in human MCF7 cells at 7.5 to 10 uM after 24 hrs by immunoblot analysis. In kind it is functional. On the set-up: scale not given: the % may be the effect or the level left. The gist of the method:
as §2
On the technique in general: Immunoblotting shows a protein as a band on a membrane.

Experiment [14] has as its target Cyclin-dependent kinase 2 (Homo sapiens, UniProt P24941). The experiment can be described thus: Inhibition of CDK2/cyclin E expressed in Sf9 cells-baculovirus system assessed as retinoblastoma susceptibility gene product phosphorylation.
Experiment [15] has as its system MCF7. Description: Decrease in cyclin B level in human MCF7 cells at 4 uM after 24 hrs by immunoblot analysis. The format is functional. On the set-up: scale not given: the % may be the effect or the level left. The method, boiled down: as §2
For experiment [16], the system named is MCF7. Description: Decrease in CDK2 level in human MCF7 cells at 7.5 uM after 24 hrs by immunoblot analysis. The arrangement: scale not given: the % may be the effect or the level left. The format is functional. The gist of the method:
as §2

Experiment [17] has as its system MCF7. Description: Decrease in CDK1 level in human MCF7 cells at 7.5 uM after 24 hrs by immunoblot analysis. In kind it is functional. The arrangement: scale not given: the % may be the effect or the level left. The method, boiled down:
as §2

For experiment [18], the system named is MCF7. Description: Increase in cyclin E level in human MCF7 cells at >2 uM after 24 hrs by immunoblot analysis. In kind it is functional. The gist of the method:
as §2

Sequence of Cyclin-dependent kinase 1/cyclin B1 (P06493 whole entry): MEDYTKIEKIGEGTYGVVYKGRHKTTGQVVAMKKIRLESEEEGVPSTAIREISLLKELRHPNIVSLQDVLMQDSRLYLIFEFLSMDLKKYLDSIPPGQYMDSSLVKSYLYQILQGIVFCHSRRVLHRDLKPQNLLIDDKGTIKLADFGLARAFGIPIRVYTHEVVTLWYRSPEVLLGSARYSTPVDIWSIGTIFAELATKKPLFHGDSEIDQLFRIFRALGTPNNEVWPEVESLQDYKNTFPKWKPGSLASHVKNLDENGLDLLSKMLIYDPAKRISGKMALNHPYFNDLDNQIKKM
Sequence of Cyclin-dependent kinase 1/cyclin B1 (P14635 whole entry, further chain): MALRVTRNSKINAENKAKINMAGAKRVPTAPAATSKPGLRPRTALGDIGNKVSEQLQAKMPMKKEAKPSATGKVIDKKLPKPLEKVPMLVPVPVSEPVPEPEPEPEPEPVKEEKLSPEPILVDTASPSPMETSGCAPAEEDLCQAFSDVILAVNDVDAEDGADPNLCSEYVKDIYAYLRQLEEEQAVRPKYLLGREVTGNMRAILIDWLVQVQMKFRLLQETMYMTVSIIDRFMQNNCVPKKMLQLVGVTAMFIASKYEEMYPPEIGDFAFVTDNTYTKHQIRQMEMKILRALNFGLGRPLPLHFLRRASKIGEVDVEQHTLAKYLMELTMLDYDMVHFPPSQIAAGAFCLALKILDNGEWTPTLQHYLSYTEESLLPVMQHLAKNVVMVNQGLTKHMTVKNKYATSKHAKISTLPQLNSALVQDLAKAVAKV
Sequence of Cyclin-dependent kinase 4/cyclin D1 (P11802 whole entry): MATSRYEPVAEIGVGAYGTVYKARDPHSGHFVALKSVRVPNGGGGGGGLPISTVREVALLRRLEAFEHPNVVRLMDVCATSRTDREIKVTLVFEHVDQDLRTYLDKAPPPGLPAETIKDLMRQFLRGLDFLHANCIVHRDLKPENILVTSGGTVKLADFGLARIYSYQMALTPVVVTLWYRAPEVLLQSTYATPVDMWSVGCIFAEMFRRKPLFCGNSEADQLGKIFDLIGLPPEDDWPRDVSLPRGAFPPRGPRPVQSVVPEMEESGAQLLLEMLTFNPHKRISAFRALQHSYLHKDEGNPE
Sequence of Cyclin-dependent kinase 4/cyclin D1 (P24385 whole entry, further chain): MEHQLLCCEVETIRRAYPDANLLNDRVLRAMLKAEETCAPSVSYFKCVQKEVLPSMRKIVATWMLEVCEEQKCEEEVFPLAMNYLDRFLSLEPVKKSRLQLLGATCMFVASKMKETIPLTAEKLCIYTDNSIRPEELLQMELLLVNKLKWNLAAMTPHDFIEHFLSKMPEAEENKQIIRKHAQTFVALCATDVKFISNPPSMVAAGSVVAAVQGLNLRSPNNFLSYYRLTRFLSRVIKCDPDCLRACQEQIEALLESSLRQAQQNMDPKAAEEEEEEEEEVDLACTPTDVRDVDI

By IC50 is commonly meant the midpoint of a concentration-inhibition curve. Take `CN1CCN(c2ccc(N/C=C3\C(=O)NC(=O)c4ccc(Br)cc43)cc2)CC1`: the Activity in experiment [1] is 37%; in experiment [2] it was 16%; in experiment [5] it was “Dose-dependent effect”; in experiment [8], 32%; in experiment [9], 3%. The values for the IC50 in experiment [3], in [4] and in experiment [6] were 3 µM, 3.1 µM and greater than 50 µM, respectively. In experiment [7], the result was Active.
Consider `O=C1NC(=O)c2ccc(Br)cc2/C1=C/Nc1ccc(CN2CCCCC2)cc1`, for which the Activity was 35% in experiment [1]; 10% in experiment [2]; 60% in experiment [10]; 45% in experiment [11]; 85% in experiment [13]; “Dose-dependent effect” in experiment [5]. The Activity in experiment [15] was found to be 60%; in experiment [16] it was 55%; in experiment [17], 40%; in experiment [8], 34%; in experiment [18], 5%; in experiment [9] it was 2%. Further, the half-inhibitory concentration (IC50) in experiment [12] was 1.1 µM; in experiment [3], 3.1 µM; in experiment [4], 5 µM; in [14], greater than 50 µM; in experiment [6], greater than 50 µM. The outcome in [7] was Active.
